Laboratory results from article PMC3049929 (Journal of medicinal chemistry, 2008).

Experiments:
[1] = test system: P. falciparum 3D7 (chloroquine-sensitive); type: cell-based; conditions: Plasmodium falciparum, 3D7, Erythrocyte, 48 h, read-out: ED50 (nM) 3D7
How it was run: (§1)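 Parasites cultured in type A+ human erythrocytes (2% hematocrit) in RPMI-1640 with 20% heat-inactivated type A+ human plasma, under 5% CO2/5% O2/90% N2. Test compound in DMSO added to culture at 0.5% parasitemia and 0.5% hematocrit. Incubated 37 °C for 48 h, then [8-3H]hypoxanthine (0.3 µCi) added for a further 24 h. Cells harvested to filter mats and counted by β-scintillation. Uninfected-erythrocyte background subtracted; DMSO-only wells taken as 100% growth. ED50 from linear regression of incorporation vs concentration.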

[2] = test system: P. falciparum K1 (chloroquine-resistant, pyrimethamine-resistant); type: cell-based; conditions: Plasmodium falciparum, K1, Erythrocyte, 48 h, read-out: ED50 (nM) K1
How it was run: as §1

In the case of Cc1ccccc1CN([C@H]1CCC[C@@H]1N(Cc1cncn1C)c1ccc(C#N)cc1)S(=O)(=O)c1cn(C)cn1 (racemic) [7b, (±)-[N-(2-Methylbenzyl)-N-{trans-2-[(4-cyanophenyl)(3-methyl-3H-imidazol-4-ylmethyl)amino]cyclopentyl}]-1-methyl-1H-imidazole-4-sulfonamide], the IC50 [1] is reported as 3000 nM and the IC50 [2] is reported as 3200 nM.

Cn1cnc(S(=O)(=O)N(Cc2ccsc2)[C@H]2CCC[C@@H]2N(Cc2cncn2C)c2ccc(C#N)cc2)c1 (racemic) [7c, (±)-[N-(Thiophen-3-ylmethyl)-N-{trans-2-[(4-cyanophenyl)(3-methyl-3H-imidazol-4-ylmethyl)amino]cyclopentyl}]-1-methyl-1H-imidazole-4-sulfonamide] gave an IC50 [1] of 2700 nM and an IC50 [2] of 2700 nM.

In the case of Cn1cnc(S(=O)(=O)N(CC2CCN(c3ncccn3)CC2)[C@H]2CCC[C@@H]2N(Cc2cncn2C)c2ccc(C#N)cc2)c1 (racemic) [7e, (±)-[N-{N-(2-Pyrimidinyl)-piperidin-4-ylmethyl}-N-{trans-2-[(4-cyanophenyl)(3-methyl-3H-imidazol-4-ylmethyl)amino]cyclopentyl}]-1-methyl-1H-imidazole-4-sulfonamide], the IC50 [1] is reported as 2600 nM and the IC50 [2] is reported as 750 nM.

Molecule Cn1cnc(S(=O)(=O)N(Cc2ccccc2)[C@H]2CC[C@@H](N(Cc3cncn3C)c3ccc(C#N)cc3)C2)c1 (racemic) [8a, (±)-[N-Benzyl-N-{cis-3-[(4-cyanophenyl)(3-methyl-3H-imidazol-4-ylmethyl)amino]cyclopentyl}]-1-methyl-1H-imidazole-4-sulfonamide] has an IC50 [1] of 700 nM and an IC50 [2] of 800 nM.

Cc1ccccc1CN([C@H]1CC[C@@H](N(Cc2cncn2C)c2ccc(C#N)cc2)C1)S(=O)(=O)c1cn(C)cn1 (racemic) [8b, (±)-[N-(2-Methylbenzyl)-N-{cis-3-[(4-cyanophenyl)(3-methyl-3H-imidazol-4-ylmethyl)amino]cyclopentyl}]-1-methyl-1H-imidazole-4-sulfonamide] showed an IC50 [1] of 2400 nM and an IC50 [2] of 2600 nM.

Cn1cnc(S(=O)(=O)N(Cc2ccsc2)[C@H]2CC[C@@H](N(Cc3cncn3C)c3ccc(C#N)cc3)C2)c1 (racemic) [8c, (±)-[N-(Thiophen-3-ylmethyl)-N-{cis-3-[(4-cyanophenyl)(3-methyl-3H-imidazol-4-ylmethyl)amino]cyclopentyl}]-1-methyl-1H-imidazole-4-sulfonamide] was tested, and the IC50 [1] was 2400 nM and the IC50 [2] was 2500 nM.

Cn1cnc(S(=O)(=O)N(CC2CCN(c3ncccn3)CC2)[C@H]2CC[C@@H](N(Cc3cncn3C)c3ccc(C#N)cc3)C2)c1 (racemic) [8e, (±)-[N-{N-(2-Pyrimidinyl)-piperidin-4-ylmethyl}-N-{cis-3-[(4-cyanophenyl)(3-methyl-3H-imidazol-4-ylmethyl)amino]cyclopentyl}]-1-methyl-1H-imidazole-4-sulfonamide] showed an IC50 [1] of 600 nM and an IC50 [2] of 720 nM.

Cc1ccccc1CN([C@@H]1CC[C@@H](N(Cc2cncn2C)c2ccc(C#N)cc2)C1)S(=O)(=O)c1cn(C)cn1 (racemic) [9b, (±)-[N-(2-Methylbenzyl)-N-{trans-3-[(4-cyanophenyl)(3-methyl-3H-imidazol-4-ylmethyl)amino]cyclopentyl}]-1-methyl-1H-imidazole-4-sulfonamide] gave an IC50 [1] of 2400 nM and an IC50 [2] of 2200 nM.

Cn1cnc(S(=O)(=O)N(Cc2ccsc2)[C@@H]2CC[C@@H](N(Cc3cncn3C)c3ccc(C#N)cc3)C2)c1 (racemic) [9c, (±)-[N-(Thiophen-3-ylmethyl)-N-{trans-3-[(4-cyanophenyl)(3-methyl-3H-imidazol-4-ylmethyl)amino]cyclopentyl}]-1-methyl-1H-imidazole-4-sulfonamide] gave an IC50 [1] of 1500 nM and an IC50 [2] of 1200 nM.

In the case of Cn1cnc(S(=O)(=O)N(CC2CCN(C(=O)OC(C)(C)C)CC2)[C@@H]2CC[C@@H](N(Cc3cncn3C)c3ccc(C#N)cc3)C2)c1 (racemic) [9d, (±)-[N-(N-tert-Butoxycarbonylpiperidin-4-ylmethyl)-N-{trans-3-[(4-cyanophenyl)(3-methyl-3H-imidazol-4-ylmethyl)amino]cyclopentyl}]-1-methyl-1H-imidazole-4-sulfonamide], the IC50 [1] is reported as 310 nM and the IC50 [2] is reported as 80 nM.

In the case of Cn1cnc(S(=O)(=O)N(CC2CCN(c3ncccn3)CC2)[C@@H]2CC[C@@H](N(Cc3cncn3C)c3ccc(C#N)cc3)C2)c1 (racemic) [9e, (±)-[N-{N-(2-Pyrimidinyl)-piperidin-4-ylmethyl}-N-{trans-3-[(4-cyanophenyl)(3-methyl-3H-imidazol-4-ylmethyl)amino]cyclopentyl}]-1-methyl-1H-imidazole-4-sulfonamide], the IC50 [1] is reported as 2600 nM and the IC50 [2] is reported as 1500 nM.

Cc1ccccc1CN(CCCN(Cc1cncn1C)c1ccc(C#N)cc1)S(=O)(=O)c1cn(C)cn1 [2b, [N-(2-Methylbenzyl)-N-3-{(4-cyanophenyl)(3-methyl-3H-imidazol-4-ylmethyl)amino}propyl]-1-methyl-1H-imidazole-4-sulfonamide] showed an IC50 [1] of 2900 nM and an IC50 [2] of 2900 nM.

With Cn1cnc(S(=O)(=O)N(CCCN(Cc2cncn2C)c2ccc(C#N)cc2)Cc2ccsc2)c1 [2c, [N-(Thiophen-3-ylmethyl)-N-3-{(4-cyanophenyl)(3-methyl-3H-imidazol-4-ylmethyl)amino}propyl]-1-methyl-1H-imidazole-4-sulfonamide] the IC50 [1] was 2800 nM and the IC50 [2] was 2200 nM.

With Cn1cnc(S(=O)(=O)N(CCCN(Cc2cncn2C)c2ccc(C#N)cc2)CC2CCN(C(=O)OC(C)(C)C)CC2)c1 [2d, [N-(N-tert-Butoxycarbonylpiperidin-4-ylmethyl)-N-3-{(4-cyanophenyl)(3-methyl-3H-imidazol-4-ylmethyl)amino}propyl]-1-methyl-1H-imidazole-4-sulfonamide] the IC50 [1] was 330 nM and the IC50 [2] was 190 nM.

In the case of Cn1cnc(S(=O)(=O)N(Cc2ccccc2)CC(C)(C)N(Cc2cncn2C)c2ccc(C#N)cc2)c1 [3a, [N-Benzyl-N-{(4-cyanophenyl)(3-methyl-3H-imidazol-4-ylmethyl)amino}-2,2-dimethylethyl]-1-methyl-1H-imidazole-4-sulfonamide], the IC50 [1] is reported as 160 nM and the IC50 [2] is reported as 55 nM.

Cc1ccccc1CN(CC(C)(C)N(Cc1cncn1C)c1ccc(C#N)cc1)S(=O)(=O)c1cn(C)cn1 [3b, [N-(2-Methylbenzyl)-N-{(4-cyanophenyl)(3-methyl-3H-imidazol-4-ylmethyl)amino}-2,2-dimethylethyl]-1-methyl-1H-imidazole-4-sulfonamide] was tested, and the IC50 [1] was 210 nM and the IC50 [2] was 75 nM.

Cn1cnc(S(=O)(=O)N(CC2CCN(C(=O)OC(C)(C)C)CC2)CC(C)(C)N(Cc2cncn2C)c2ccc(C#N)cc2)c1 [3d, [N-(N-tert-Butoxycarbonylpiperidin-4-ylmethyl)-N-{(4-cyanophenyl)(3-methyl-3H-imidazol-4-ylmethyl)amino}-2,2-dimethylethyl]-1-methyl-1H-imidazole-4-sulfonamide] gave an IC50 [1] of 400 nM and an IC50 [2] of 250 nM.

Molecule Cn1cnc(S(=O)(=O)N(CC2CCN(c3ncccn3)CC2)CC(C)(C)N(Cc2cncn2C)c2ccc(C#N)cc2)c1 [3e, [N-{N-(2-Pyrimidinyl)-piperidin-4-ylmethyl}-N-{(4-cyanophenyl)(3-methyl-3H-imidazol-4-ylmethyl)amino}-2,2-dimethylethyl]-1-methyl-1H-imidazole-4-sulfonamide] has an IC50 [1] of 180 nM and an IC50 [2] of 75 nM.
